Test results from ChEMBL document CHEMBL1123064, “[1,4]Benzoxazine-2,3-diones as antiallergic agents” (J Med Chem, 1985).

Tests used:
Rattus norvegicus [1] = experiment: Inhibition of antigen-induced […] at a dose of 25 mg/kg in passive cutaneous anaphylaxis in the male Sprague-Dawley rats; type: functional
In short: (§1)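 IgE antiserum was raised in male Sprague-Dawley rats with im ovalbumin/aluminum hydroxide plus ip B. pertussis. Naive rats were sensitized intradermally at dorsal sites (antiserum 1:20). After 48 h, groups of four received oral compound or vehicle (1% methylcellulose). 10 min later, iv challenge with 4 mg ovalbumin in 1% Evans blue; blued wheal areas measured at 30 min; Student's t test.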

Rattus norvegicus [2] = species on record: Rattus norvegicus; experiment: Concentration required to inhibit antigen-induced release of histamine (AIR) by 50% from passively sensitized rat mast cells; type: functional, cell-based; conditions: read-out: I50
In short: (§2)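 Washed rat mast cells, passively sensitized in vitro with rat anti-ovalbumin serum, washed again, then challenged with ovalbumin; histamine release measured. Compounds dissolved in Me2SO (final 0.17%). I50 read from concentration-dependent inhibition; number of experiments in parentheses. DSCG positive control in every experiment.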

Rattus norvegicus [3] = experiment: Effective dose against passive cutaneous anaphylaxis in rat when administered perorally.; type: functional; conditions: po; in short: as §1
Rattus norvegicus [4] = experiment: Effective dose against passive cutaneous anaphylaxis when administered perorally.; type: functional; conditions: po; in short: as §1
Rattus norvegicus [5] = experiment: Percent Inhibition of antigen-induced release of histamine at a dose of 50 mg/kg in passive cutaneous anaphylaxis in the male Sprague-Dawley rats; type: functional; in short: as §1
Rattus norvegicus [6] = species on record: Rattus norvegicus; experiment: Concentration required to inhibit antigen-induced release of histamine (AIR) by 50% from passively sensitized rat mast cells at p<0.01; type: functional, cell-based; conditions: Mast cell, read-out: I50; in short: as §2
Rattus norvegicus [7] = experiment: Effective dose against passive anaphylaxis in rat when administered intraperitoneally.; type: functional; conditions: ip
Rattus norvegicus [8] = experiment: Inhibition of antigen-induced release of histamine at a dose of 50 mg/kg in passive cutaneous anaphylaxis in the male Sprague-Dawley rats; type: functional; in short: as §1
Rattus norvegicus [9] = experiment: Effective dose against passive cutaneous anaphylaxis in rat when administered intraperitoneally.; type: functional; conditions: ip

## O=c1[nH]c2cc(Cl)ccc2oc1=O
Rattus norvegicus [1]
  inhibition in vivo at 25 mg/kg: 14%

## COc1ccc2oc(=O)c(=O)[nH]c2c1
Rattus norvegicus [2]
  IC50: 15 µM
Rattus norvegicus [1]
  inhibition in vivo at 25 mg/kg: 21%

## O=c1[nH]c2cc3[nH]c(=O)c(=O)oc3cc2oc1=O
Rattus norvegicus [2]
  IC50: 3 µM
Rattus norvegicus [3]
  ED50: > 125 mg/kg
Rattus norvegicus [1]
  inhibition in vivo at 25 mg/kg: 13%

## O=c1[nH]c2cc(C(F)(F)F)ccc2oc1=O
Rattus norvegicus [2]
  IC50: 100 µM
Rattus norvegicus [1]
  inhibition in vivo at 25 mg/kg: 20%

## O=c1[nH]c2cc3oc(=O)c(=O)[nH]c3cc2oc1=O
Rattus norvegicus [2]
  IC50: 1.2 µM
Rattus norvegicus [3]
  ED50: > 125 mg/kg
Rattus norvegicus [1]
  inhibition in vivo at 25 mg/kg: 0%

## C=CCc1cc(OC)c2oc(=O)c(=O)[nH]c2c1
Rattus norvegicus [4]
  ED50: 7 mg/kg
Rattus norvegicus [2]
  IC50: 10 µM
Rattus norvegicus [1]
  inhibition in vivo at 25 mg/kg: 77%

## O=c1[nH]c2cc3ccccc3cc2oc1=O
Rattus norvegicus [1]
  inhibition in vivo at 25 mg/kg: 11%
Rattus norvegicus [5]
  inhibition in vivo at 50 mg/kg: 45%
Rattus norvegicus [6]
  IC50: 45 µM

## O=c1[nH]c2cc3c(cc2oc1=O)CCCC3
Rattus norvegicus [2]
  IC50: 10 µM
Rattus norvegicus [3]
  ED50: 96 mg/kg
Rattus norvegicus [1]
  inhibition in vivo at 25 mg/kg: 15%

## COc1ccc2[nH]c(=O)c(=O)oc2c1
Rattus norvegicus [2]
  IC50: 28 µM
Rattus norvegicus [1]
  inhibition in vivo at 25 mg/kg: 33%

## COC(=O)c1cc(OC)c2oc(=O)c(=O)[nH]c2c1
Rattus norvegicus [2]
  IC50: 3.4 µM
Rattus norvegicus [1]
  inhibition in vivo at 25 mg/kg: 35%

## COc1cc2[nH]c(=O)c(=O)oc2cc1OC
Rattus norvegicus [2]
  IC50: 30 µM
Rattus norvegicus [3]
  ED50: 20 mg/kg
Rattus norvegicus [1]
  inhibition in vivo at 25 mg/kg: 45%
Rattus norvegicus [5]
  inhibition in vivo at 50 mg/kg: 100%

## CCOC(=O)C(=O)Nc1ccc2oc(=O)c(=O)[nH]c2c1
Rattus norvegicus [2]
  IC50: 60 µM

## Cc1ccc2[nH]c(=O)c(=O)oc2c1
Rattus norvegicus [2]
  IC50: 32 µM
Rattus norvegicus [5]
  inhibition in vivo at 50 mg/kg: 97%

## COc1cccc2[nH]c(=O)c(=O)oc12
Rattus norvegicus [2]
  IC50: 7 µM
Rattus norvegicus [3]
  ED50: 14 mg/kg
Rattus norvegicus [1]
  inhibition in vivo at 25 mg/kg: 88%
Rattus norvegicus [5]
  inhibition in vivo at 50 mg/kg: 89%

## CCOC(=O)c1ccc2oc(=O)c(=O)[nH]c2c1
Rattus norvegicus [2]
  IC50: 10 µM
Rattus norvegicus [1]
  inhibition in vivo at 25 mg/kg: 0%

## O=c1[nH]c2ccccc2oc1=O
Rattus norvegicus [2]
  IC50: 42 µM
Rattus norvegicus [5]
  inhibition in vivo at 50 mg/kg: 70%

## O=c1[nH]c2c(ccc3ccccc32)oc1=O
Rattus norvegicus [2]
  IC50: < 100 µM
Rattus norvegicus [5]
  inhibition in vivo at 50 mg/kg: 18%

## N#Cc1ccc2[nH]c(=O)c(=O)oc2c1
Rattus norvegicus [2]
  IC50: 15 µM
Rattus norvegicus [7]
  ED50: 23 mg/kg
Rattus norvegicus [8]
  inhibition in vivo at 50 mg/kg: 14%

## O=c1[nH]c2cc([N+](=O)[O-])ccc2oc1=O
Rattus norvegicus [2]
  IC50: 0.8 µM
Rattus norvegicus [8]
  inhibition in vivo at 50 mg/kg: 24%
Rattus norvegicus [5]
  inhibition in vivo at 50 mg/kg: 91%

## O=C(O)c1ccc2[nH]c(=O)c(=O)oc2c1
Rattus norvegicus [2]
  IC50: 16 µM
Rattus norvegicus [1]
  inhibition in vivo at 25 mg/kg: 7%
Rattus norvegicus [5]
  inhibition in vivo at 50 mg/kg: 83%

## O=c1[nH]c2ccc(O)cc2oc1=O
Rattus norvegicus [2]
  IC50: 170 µM

## O=C([O-])c1cc(=O)c2c(OCC(O)COc3cccc4oc(C(=O)[O-])cc(=O)c34)cccc2o1.[Na+].[Na+] [CROMOLYN SODIUM]
Rattus norvegicus [9]
  ED50: 6 mg/kg
Rattus norvegicus [2]
  IC50: 4.5 µM
